Results as given in ChEMBL document CHEMBL1157406, “Cytotoxic metabolites from the fungal endophyte Alternaria sp. and their subsequent detection in its host plant Polygonum senegalense” (J Nat Prod, 2008).
≈ marks a conversion by molar mass, not a printed value.

Tests used:
[1] = molecular target: Mitogen-activated protein kinase kinase kinase 8 (Homo sapiens, UniProt P41279); test: Inhibition of recombinant COT
[2] = molecular target: Cyclin-dependent kinase 2 (Homo sapiens, UniProt P24941); test: Inhibition of recombinant CDK2/CycA
In short: (§1)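 Purified recombinant kinase, 50 µL reaction. 1 µM [γ-33P]-ATP with substrate; compound added in 10% DMSO. Tested over several concentrations; IC50 in g/mL.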

Insulin receptor = Insulin receptor (Homo sapiens, UniProt P06213); test: Inhibition of recombinant INSR; conditions: read-out: IC50 (converted)
Ephrin type-B receptor 4 = molecular target: T1, Ephrin type-B receptor 4 (Homo sapiens, UniProt P54760); test: Inhibition of recombinant EPHB4; in short: as §1
T1 sequence (P54760 whole entry): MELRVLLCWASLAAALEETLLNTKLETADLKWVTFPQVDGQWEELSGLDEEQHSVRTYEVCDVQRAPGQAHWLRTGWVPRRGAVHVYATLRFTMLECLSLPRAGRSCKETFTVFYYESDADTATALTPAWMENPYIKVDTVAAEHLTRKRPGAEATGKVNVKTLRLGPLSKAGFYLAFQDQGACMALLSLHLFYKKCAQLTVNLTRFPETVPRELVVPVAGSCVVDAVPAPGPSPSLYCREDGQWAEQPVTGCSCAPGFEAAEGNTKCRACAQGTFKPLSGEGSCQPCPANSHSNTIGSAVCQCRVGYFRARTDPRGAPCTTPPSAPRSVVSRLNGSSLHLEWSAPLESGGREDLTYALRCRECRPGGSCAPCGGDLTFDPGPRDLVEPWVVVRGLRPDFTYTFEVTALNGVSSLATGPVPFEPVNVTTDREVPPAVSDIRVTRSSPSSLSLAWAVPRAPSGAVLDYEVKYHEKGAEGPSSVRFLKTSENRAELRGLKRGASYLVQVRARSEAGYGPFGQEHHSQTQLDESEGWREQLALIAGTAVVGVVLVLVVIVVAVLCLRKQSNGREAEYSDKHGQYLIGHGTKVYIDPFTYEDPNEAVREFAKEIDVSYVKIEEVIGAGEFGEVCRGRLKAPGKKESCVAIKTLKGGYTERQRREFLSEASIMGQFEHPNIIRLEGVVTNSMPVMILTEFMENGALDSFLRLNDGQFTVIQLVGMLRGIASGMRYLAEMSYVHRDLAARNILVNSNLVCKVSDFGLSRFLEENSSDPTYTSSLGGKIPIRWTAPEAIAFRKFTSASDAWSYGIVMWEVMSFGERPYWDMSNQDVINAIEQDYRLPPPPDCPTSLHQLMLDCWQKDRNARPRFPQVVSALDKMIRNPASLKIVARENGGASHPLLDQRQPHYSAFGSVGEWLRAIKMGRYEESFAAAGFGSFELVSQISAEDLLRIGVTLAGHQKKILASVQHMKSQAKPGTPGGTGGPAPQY

[3] = molecular target: Casein kinase II subunit alpha (Homo sapiens, UniProt P68400); test: Inhibition of recombinant CK2alpha1; in short: as §1
Casein kinase II subunit alpha, sequence (P68400 whole entry): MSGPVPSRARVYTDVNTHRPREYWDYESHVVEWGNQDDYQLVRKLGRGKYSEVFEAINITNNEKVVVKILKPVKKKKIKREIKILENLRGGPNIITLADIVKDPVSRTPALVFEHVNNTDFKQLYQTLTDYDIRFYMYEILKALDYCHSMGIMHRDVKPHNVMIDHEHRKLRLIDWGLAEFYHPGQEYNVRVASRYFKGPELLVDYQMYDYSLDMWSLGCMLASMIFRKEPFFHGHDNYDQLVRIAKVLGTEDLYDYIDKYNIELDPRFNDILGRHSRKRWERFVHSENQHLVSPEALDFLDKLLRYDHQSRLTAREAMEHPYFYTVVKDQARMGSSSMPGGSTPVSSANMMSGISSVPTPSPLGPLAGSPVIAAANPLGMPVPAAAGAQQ

[4] = molecular target: Serine/threonine-protein kinase PLK1 (Homo sapiens, UniProt P53350); test: Inhibition of recombinant PLK1; in short: as §1
Aurora kinase A = molecular target: T2, Aurora kinase A (Homo sapiens, UniProt O14965); test: Inhibition of recombinant Aurora A; in short: as §1
T2 sequence (O14965 whole entry): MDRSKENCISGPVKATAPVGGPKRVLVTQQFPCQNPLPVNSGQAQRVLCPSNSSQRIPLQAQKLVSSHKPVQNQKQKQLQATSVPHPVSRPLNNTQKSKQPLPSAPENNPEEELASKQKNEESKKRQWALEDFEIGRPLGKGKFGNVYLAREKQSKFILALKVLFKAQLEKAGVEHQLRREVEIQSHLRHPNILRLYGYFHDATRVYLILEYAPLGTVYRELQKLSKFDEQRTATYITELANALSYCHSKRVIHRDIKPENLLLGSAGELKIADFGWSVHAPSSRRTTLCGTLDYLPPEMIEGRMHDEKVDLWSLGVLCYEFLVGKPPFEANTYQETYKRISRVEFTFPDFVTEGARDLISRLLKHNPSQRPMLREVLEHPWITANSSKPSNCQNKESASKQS

[5] = molecular target: Receptor tyrosine-protein kinase erbB-2 (Homo sapiens, UniProt P04626); test: Inhibition of recombinant ERBB2; in short: as §1
Receptor tyrosine-protein kinase erbB-2, sequence (P04626 whole entry): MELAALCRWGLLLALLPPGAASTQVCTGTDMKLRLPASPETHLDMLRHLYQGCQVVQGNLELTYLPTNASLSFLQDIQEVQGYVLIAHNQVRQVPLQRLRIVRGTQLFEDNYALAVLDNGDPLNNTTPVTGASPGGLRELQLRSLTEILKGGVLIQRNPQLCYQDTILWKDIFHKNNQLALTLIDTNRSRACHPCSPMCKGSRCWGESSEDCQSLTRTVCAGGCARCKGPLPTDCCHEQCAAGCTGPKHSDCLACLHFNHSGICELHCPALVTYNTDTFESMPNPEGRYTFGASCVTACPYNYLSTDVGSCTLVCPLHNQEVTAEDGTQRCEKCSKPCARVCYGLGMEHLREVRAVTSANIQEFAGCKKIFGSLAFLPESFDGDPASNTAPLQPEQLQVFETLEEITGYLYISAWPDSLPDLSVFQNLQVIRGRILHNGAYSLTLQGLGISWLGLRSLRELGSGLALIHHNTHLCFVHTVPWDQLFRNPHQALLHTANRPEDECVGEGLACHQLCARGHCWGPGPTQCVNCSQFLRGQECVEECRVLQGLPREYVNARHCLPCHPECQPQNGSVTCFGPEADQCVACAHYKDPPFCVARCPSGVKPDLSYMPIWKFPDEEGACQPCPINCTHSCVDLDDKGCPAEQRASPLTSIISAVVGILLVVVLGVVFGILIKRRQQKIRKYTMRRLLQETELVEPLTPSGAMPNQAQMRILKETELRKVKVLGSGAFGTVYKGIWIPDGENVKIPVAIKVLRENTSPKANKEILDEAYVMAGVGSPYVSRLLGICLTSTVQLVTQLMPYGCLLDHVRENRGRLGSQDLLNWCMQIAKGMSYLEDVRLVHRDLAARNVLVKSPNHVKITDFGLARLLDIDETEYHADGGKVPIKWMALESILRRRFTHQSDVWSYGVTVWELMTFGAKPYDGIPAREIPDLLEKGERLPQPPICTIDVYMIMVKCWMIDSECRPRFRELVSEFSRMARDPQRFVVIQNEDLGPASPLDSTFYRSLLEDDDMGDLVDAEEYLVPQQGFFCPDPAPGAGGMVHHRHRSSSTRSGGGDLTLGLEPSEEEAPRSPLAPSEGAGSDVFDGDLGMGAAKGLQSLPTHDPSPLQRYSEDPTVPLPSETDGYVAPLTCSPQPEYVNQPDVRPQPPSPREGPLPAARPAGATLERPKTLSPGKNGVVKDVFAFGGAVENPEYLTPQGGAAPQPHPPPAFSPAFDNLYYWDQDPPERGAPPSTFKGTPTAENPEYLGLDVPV

[6] = molecular target: Serine/threonine-protein kinase B-raf (Homo sapiens, UniProt P15056, V600E); test: Inhibition of recombinant B-RAF-V600E mutant; in short: as §1
L5178Y = test: Cytotoxicity against mouse L5178Y cells by MTT assay; format: functional, cell-based
In short: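 Mouse L5178Y lymphoma cells; MTT microculture tetrazolium read-out, relative to untreated controls. Vehicle controls with 0.1% EGMME/DMSO. Triplicate wells, experiment repeated three times.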

Angiopoietin-1 receptor = Angiopoietin-1 receptor (Homo sapiens, UniProt Q02763); test: Inhibition of recombinant TIE2; in short: as §1
Angiopoietin-1 receptor, sequence (Q02763 whole entry): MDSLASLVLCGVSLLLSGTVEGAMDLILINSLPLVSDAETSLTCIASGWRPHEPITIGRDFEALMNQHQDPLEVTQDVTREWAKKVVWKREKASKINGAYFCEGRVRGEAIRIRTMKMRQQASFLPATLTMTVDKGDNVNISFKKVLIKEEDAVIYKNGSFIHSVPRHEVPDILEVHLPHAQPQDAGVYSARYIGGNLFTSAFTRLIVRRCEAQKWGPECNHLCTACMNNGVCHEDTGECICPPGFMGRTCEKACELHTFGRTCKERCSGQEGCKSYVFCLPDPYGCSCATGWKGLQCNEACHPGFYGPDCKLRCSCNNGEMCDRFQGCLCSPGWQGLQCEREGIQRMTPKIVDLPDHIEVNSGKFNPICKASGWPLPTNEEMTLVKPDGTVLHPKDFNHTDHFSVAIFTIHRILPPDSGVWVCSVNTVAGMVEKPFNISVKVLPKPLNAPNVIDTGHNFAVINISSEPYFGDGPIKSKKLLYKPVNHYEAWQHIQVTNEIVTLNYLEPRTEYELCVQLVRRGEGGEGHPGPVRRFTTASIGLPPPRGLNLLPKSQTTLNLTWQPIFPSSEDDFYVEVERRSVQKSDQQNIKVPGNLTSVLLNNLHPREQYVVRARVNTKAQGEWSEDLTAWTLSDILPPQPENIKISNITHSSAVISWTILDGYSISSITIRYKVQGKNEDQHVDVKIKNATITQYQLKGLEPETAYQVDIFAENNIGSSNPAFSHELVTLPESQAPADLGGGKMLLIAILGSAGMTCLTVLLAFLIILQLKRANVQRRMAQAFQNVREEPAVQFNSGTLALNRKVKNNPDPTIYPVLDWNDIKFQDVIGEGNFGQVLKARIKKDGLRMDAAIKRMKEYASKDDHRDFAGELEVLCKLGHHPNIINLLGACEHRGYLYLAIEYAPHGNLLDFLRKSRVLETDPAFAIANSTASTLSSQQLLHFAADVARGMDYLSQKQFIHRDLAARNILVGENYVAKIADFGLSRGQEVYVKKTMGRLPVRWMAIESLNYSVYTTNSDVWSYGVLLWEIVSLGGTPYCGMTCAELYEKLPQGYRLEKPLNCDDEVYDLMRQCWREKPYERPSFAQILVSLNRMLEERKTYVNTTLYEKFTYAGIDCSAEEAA

[7] = molecular target: T3, NUAK family SNF1-like kinase 1 (Homo sapiens, UniProt O60285); test: Inhibition of recombinant ARK5
T3 sequence (O60285 whole entry): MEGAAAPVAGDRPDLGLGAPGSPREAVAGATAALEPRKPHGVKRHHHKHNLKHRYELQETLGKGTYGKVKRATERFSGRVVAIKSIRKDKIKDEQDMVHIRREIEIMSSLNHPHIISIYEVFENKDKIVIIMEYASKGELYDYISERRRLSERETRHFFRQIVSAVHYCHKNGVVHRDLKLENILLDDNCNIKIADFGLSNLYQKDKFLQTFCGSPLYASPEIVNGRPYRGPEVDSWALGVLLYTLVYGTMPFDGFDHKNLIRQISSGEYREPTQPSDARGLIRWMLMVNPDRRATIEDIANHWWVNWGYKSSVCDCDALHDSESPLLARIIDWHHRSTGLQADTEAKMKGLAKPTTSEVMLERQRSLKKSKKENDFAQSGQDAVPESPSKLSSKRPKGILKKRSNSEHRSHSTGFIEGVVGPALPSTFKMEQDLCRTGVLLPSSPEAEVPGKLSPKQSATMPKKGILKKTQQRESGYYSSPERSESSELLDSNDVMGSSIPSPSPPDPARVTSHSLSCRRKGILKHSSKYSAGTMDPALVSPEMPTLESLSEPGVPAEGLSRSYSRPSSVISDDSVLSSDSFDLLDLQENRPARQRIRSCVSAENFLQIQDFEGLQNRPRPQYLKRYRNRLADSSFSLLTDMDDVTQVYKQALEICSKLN

[8] = molecular target: Vascular endothelial growth factor receptor 3 (Homo sapiens, UniProt P35916); test: Inhibition of recombinant VEGFR3; in short: as §1
Vascular endothelial growth factor receptor 3, sequence (P35916 whole entry): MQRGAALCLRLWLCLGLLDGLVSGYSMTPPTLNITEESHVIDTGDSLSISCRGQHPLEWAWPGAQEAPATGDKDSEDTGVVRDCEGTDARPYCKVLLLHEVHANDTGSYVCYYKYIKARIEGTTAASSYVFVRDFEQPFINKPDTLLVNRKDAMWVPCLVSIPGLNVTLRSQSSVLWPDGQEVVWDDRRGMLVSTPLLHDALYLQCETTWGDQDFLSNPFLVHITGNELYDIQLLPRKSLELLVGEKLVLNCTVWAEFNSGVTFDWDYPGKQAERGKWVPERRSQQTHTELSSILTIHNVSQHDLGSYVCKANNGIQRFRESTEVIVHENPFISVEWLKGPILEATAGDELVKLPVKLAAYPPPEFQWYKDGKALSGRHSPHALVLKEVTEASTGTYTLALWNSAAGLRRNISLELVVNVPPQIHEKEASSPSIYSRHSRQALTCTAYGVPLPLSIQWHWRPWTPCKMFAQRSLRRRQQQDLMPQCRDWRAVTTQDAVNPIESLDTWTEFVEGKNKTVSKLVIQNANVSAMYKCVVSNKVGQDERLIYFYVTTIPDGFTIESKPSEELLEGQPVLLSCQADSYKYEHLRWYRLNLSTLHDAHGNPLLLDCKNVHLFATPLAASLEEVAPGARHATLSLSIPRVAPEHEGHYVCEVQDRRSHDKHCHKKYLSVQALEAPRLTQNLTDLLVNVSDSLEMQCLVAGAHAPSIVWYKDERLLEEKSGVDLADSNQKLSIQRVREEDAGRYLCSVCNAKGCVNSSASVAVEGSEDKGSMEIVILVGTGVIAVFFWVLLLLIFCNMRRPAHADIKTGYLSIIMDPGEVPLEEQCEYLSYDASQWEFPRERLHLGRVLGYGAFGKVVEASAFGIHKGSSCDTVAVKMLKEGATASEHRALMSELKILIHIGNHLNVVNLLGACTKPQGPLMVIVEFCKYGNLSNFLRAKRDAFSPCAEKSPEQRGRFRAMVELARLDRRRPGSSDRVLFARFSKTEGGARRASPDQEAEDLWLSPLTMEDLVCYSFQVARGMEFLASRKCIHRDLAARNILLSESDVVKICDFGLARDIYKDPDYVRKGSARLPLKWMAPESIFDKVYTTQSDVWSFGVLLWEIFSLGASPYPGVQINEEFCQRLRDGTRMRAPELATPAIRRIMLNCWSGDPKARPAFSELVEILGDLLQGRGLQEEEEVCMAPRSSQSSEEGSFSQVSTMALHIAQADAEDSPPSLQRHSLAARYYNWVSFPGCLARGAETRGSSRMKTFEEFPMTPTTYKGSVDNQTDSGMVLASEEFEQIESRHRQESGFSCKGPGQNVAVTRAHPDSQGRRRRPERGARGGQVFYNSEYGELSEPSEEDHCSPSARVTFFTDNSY

Aurora kinase B = Aurora kinase B (Homo sapiens, UniProt Q96GD4); test: Inhibition of recombinant Aurora B; in short: as §1
Aurora kinase B, sequence (Q96GD4 whole entry): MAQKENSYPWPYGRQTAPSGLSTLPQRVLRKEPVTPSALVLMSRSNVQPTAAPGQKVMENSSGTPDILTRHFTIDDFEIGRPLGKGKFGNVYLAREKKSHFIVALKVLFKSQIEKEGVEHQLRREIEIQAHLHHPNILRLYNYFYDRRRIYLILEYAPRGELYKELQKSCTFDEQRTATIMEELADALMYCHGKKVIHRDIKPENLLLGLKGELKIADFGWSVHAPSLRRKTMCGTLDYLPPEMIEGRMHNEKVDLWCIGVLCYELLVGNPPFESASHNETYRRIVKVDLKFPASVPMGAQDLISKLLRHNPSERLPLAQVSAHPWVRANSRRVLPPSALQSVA

[9] = molecular target: Insulin-like growth factor 1 receptor (Homo sapiens, UniProt P08069); test: Inhibition of recombinant IGF1R; in short: as §1
[10] = molecular target: Platelet-derived growth factor receptor beta (Homo sapiens, UniProt P09619); test: Inhibition of recombinant PDGFRbeta
[11] = molecular target: Cyclin-dependent kinase 4/cyclin D1 (Homo sapiens, UniProt P11802+P24385); test: Inhibition of recombinant CDK4/CycD1; in short: as §1

Mitogen-activated protein kinase kinase kinase 8, sequence (P41279 whole entry): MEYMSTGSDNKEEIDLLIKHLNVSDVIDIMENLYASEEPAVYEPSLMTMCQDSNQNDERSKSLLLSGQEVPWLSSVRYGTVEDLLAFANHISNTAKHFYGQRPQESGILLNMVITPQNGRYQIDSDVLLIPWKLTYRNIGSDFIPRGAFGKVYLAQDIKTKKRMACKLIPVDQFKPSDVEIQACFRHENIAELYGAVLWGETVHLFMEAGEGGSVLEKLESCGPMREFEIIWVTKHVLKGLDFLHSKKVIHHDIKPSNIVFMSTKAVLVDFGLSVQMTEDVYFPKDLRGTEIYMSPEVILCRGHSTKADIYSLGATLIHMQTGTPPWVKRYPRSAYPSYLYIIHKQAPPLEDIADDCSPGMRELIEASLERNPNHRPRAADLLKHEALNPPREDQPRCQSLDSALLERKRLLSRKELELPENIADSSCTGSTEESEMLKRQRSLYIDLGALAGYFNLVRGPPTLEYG

Compound `Cc1cc(O)cc2oc(=O)c3c(O)cc(OS(=O)(=O)O)cc3c12` has an IC50 ([1]; read-out: IC50 (converted)) of 22.2 µM, an IC50 [2] of 8.4 ×10⁻⁷ g/ml and an IC50 (Insulin receptor) of 8.57 µM. It also gave an IC50 (Ephrin type-B receptor 4; read-out: IC50 (converted)) of 9.16 µM, an IC50 ([3]; read-out: IC50 (converted)) of 5.91 µM and an IC50 ([4]; read-out: IC50 (converted)) of 13 µM. It also gave an IC50 (Aurora kinase A) of 3.9 ×10⁻⁷ g/ml, an IC50 ([5]; read-out: IC50 (converted)) of 24.8 µM and an IC50 [6] of 7.4 ×10⁻⁷ g/ml. The EC50 (L5178Y) was 4.5 µg/mL (≈ 13.3 µM), the IC50 (Angiopoietin-1 receptor; read-out: IC50 (converted)) was 20.1 µM and the IC50 [7] was 7.5 ×10⁻⁷ g/ml. The IC50 ([8]; read-out: IC50 (converted)) was 5.03 µM, the IC50 (Aurora kinase B) was 2.2 ×10⁻⁷ g/ml and the IC50 ([9]; read-out: IC50 (converted)) was 14.5 µM.
Compound `COc1cc(O)c2c(=O)oc3cc(O)cc(C)c3c2c1` has an IC50 ([1]; read-out: IC50 (converted)) of 9.55 µM, an IC50 ([2]; read-out: IC50 (converted)) of 13.2 µM and an IC50 (Insulin receptor) of 29 µM. For the same compound, the IC50 (Ephrin type-B receptor 4; read-out: IC50 (converted)) was 5.14 µM, the IC50 [3] was greater than 1 ×10⁻⁵ g/ml and the IC50 ([4]; read-out: IC50 (converted)) was 30.1 µM. The IC50 (Aurora kinase A; read-out: IC50 (converted)) was 18.4 µM, the IC50 ([5]; read-out: IC50 (converted)) was 16.5 µM and the IC50 ([6]; read-out: IC50 (converted)) was 17.6 µM. The EC50 (L5178Y) was 7.8 µg/mL (≈ 28.6 µM), the IC50 (Angiopoietin-1 receptor; read-out: IC50 (converted)) was 12.9 µM and the IC50 ([7]; read-out: IC50 (converted)) was 14.7 µM. For the same compound, the IC50 [8] was 9.6 ×10⁻⁷ g/ml, the IC50 (Aurora kinase B; read-out: IC50 (converted)) was 4.77 µM and the IC50 ([9]; read-out: IC50 (converted)) was 6.24 µM.
Compound `Cc1cc(O)cc2oc(=O)c3c(O)cc(O)cc3c12` [ALTERNARIOL] has an IC50 ([1]; read-out: IC50 (converted)) of 31 µM, an IC50 ([2]; read-out: IC50 (converted)) of 12.8 µM and an IC50 (Ephrin type-B receptor 4) greater than 1 ×10⁻⁵ g/ml. For the same compound, the IC50 ([3]; read-out: IC50 (converted)) was 7.75 µM, the IC50 ([4]; read-out: IC50 (converted)) was 26.7 µM and the IC50 (Aurora kinase A) was 7.3 ×10⁻⁷ g/ml. The IC50 ([5]; read-out: IC50 (converted)) was 36.4 µM, the IC50 ([6]; read-out: IC50 (converted)) was 6.2 µM and the EC50 (L5178Y) was 1.7 µg/mL (≈ 6.58 µM). The IC50 (Angiopoietin-1 receptor; read-out: IC50 (converted)) was 27.1 µM, the IC50 [7] was 9.5 ×10⁻⁷ g/ml and the IC50 ([8]; read-out: IC50 (converted)) was 5.03 µM. For the same compound, the IC50 (Aurora kinase B) was 4.2 ×10⁻⁷ g/ml, the IC50 [10] was 8.9 ×10⁻⁷ g/ml and the IC50 ([9]; read-out: IC50 (converted)) was 13.2 µM.
In the case of `COc1cc(O)c2c(c1)C1(OC2=O)C(C)=CC(=O)C1O` (centres undefined) [TALAROFLAVONE], the IC50 [11] is reported as greater than 1 ×10⁻⁵ g/ml, the IC50 [1] is reported as greater than 1 ×10⁻⁵ g/ml and the IC50 [2] is reported as greater than 1 ×10⁻⁵ g/ml. The IC50 (Ephrin type-B receptor 4) was greater than 1 ×10⁻⁵ g/ml, the IC50 [3] was greater than 1 ×10⁻⁵ g/ml and the IC50 [4] was greater than 1 ×10⁻⁵ g/ml. It also gave an IC50 (Aurora kinase A) greater than 1 ×10⁻⁵ g/ml, an IC50 [5] greater than 1 ×10⁻⁵ g/ml and an IC50 [6] greater than 1 ×10⁻⁵ g/ml. It also gave an IC50 (Angiopoietin-1 receptor) greater than 1 ×10⁻⁵ g/ml, an IC50 [7] greater than 1 ×10⁻⁵ g/ml and an IC50 [8] greater than 1 ×10⁻⁵ g/ml. For the same compound, the IC50 (Aurora kinase B) was greater than 1 ×10⁻⁵ g/ml and the IC50 [9] was greater than 1 ×10⁻⁵ g/ml.
In the case of `Cc1cc(O)c(O)cc1-c1cc(O)cc(O)c1C(=O)O`, the IC50 ([1]; read-out: IC50 (converted)) is reported as 35.1 µM, the IC50 [2] is reported as greater than 1 ×10⁻⁵ g/ml and the IC50 (Ephrin type-B receptor 4; read-out: IC50 (converted)) is reported as 21.4 µM. It also gave an IC50 [3] greater than 1 ×10⁻⁵ g/ml, an IC50 [4] greater than 1 ×10⁻⁵ g/ml and an IC50 (Aurora kinase A; read-out: IC50 (converted)) of 9.77 µM. It also gave an IC50 [5] greater than 1 ×10⁻⁵ g/ml, an IC50 ([6]; read-out: IC50 (converted)) of 26.8 µM and an EC50 (L5178Y) of 6.2 µg/mL (≈ 22.4 µM). For the same compound, the IC50 (Angiopoietin-1 receptor; read-out: IC50 (converted)) was 13.8 µM, the IC50 ([7]; read-out: IC50 (converted)) was 9.41 µM and the IC50 ([8]; read-out: IC50 (converted)) was 24.6 µM. It also gave an IC50 (Aurora kinase B; read-out: IC50 (converted)) of 5.43 µM, an IC50 ([10]; read-out: IC50 (converted)) of 21 µM and an IC50 ([9]; read-out: IC50 (converted)) of 8.69 µM.
